Measurements published in ChEMBL document CHEMBL1158469 (J Med Chem, 2009).
Activity calls are given as the source filed them. The rule behind the calls is not given here.

Tests used:
[1] = biological target: Bcl-2-like protein 1 (Homo sapiens) (UniProt Q07817); experiment: Inhibition of Bcl-xL at 200 uM by 1D 1H NMR binding assay
[2] = Cytotoxicity against human PC3-ML cells assessed as cell viability after 72 hrs by ATP-LITE assay; format: functional, cell-based
In short: (§1)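 ATP-LITE viability readout. Seeded 24 h before dosing (H460, H1299 at 2000 cells/well; PC3 at 3000 cells/well) in 12F2 or RPMI1640 with 5 mM L-glutamine, 5% FBS and pen/strep. Fresh 5% medium added, then compounds in 0.1% DMSO final. Viability read after 72 h treatment and normalized to DMSO-treated cells.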

[3] = Stability in rat plasma after 1 hr at 37.5 degC; format: ADME, cell-free; conditions: read-out: Stability
In short: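 Compound incubated in rat plasma for 1 h; percentage of parent remaining was reported.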

[4] = Membrane permeability assessed as drug permeation at 100 uM at pH 7.2 after 8 hrs by PAMPA; format: ADME; conditions: pH 7.2, 8 h
[5] = Cytotoxicity against human H1299 cells assessed as cell viability after 72 hrs by ATP-LITE assay; format: functional, cell-based; conditions: NCI-H1299, 72 h; in short: as §1
[6] = Induction of apoptosis in human RS11846 cells after 1 to 2 days by FITC-annexin V and propidium iodide assay; format: functional, cell-based
Mus musculus [7] = experiment: Toxicity in human Bcl2 expressing B6 transgenic mouse administered as single dose at 72 umol/kg, ip after 24 hrs; format: organism-based; conditions: in vivo
NCI-H460 = experiment: Cytotoxicity against human H460 cells assessed as cell viability after 72 hrs by ATP-LITE assay; format: functional, cell-based; conditions: NCI-H460, 72 h; in short: as §1
Mus musculus [8] = experiment: Toxicity in human Bcl2 expressing B6 transgenic mouse at 120 umol/kg, ip administered as single dose after 24 hrs; format: organism-based; conditions: in vivo
[9] = Stability in rat liver microsome at 4 uM after 1 hr; format: ADME; conditions: liver microsomes, read-out: Stability
In short: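 Compound incubated for 1 h in rat microsomal preparations; percentage of parent remaining was reported.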

[10] = Induction of apoptosis in human BP3 cells after 1 to 2 days by FITC-annexin V and propidium iodide assay; format: functional, cell-based
[11] = Chemical stability after 60 days at room temperature by HPLC/LC-MS analysis; format: physicochemical; conditions: 1440 h
In short: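 Solid compounds stored in air at room temperature for 60 days. Stability followed by HPLC combined with LC-MS.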

Mus musculus [12] = experiment: Reduction of spleen weight in human Bcl2 expressing B6 transgenic mouse at 72 umol/kg, ip administered as single dose after 24 hrs; format: functional; parameters: scale not given: the % may be the effect or the level left
In short: (§2)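 Age- and sex-matched B6Bcl2 transgenic mice (human BCL-2/IgH minigene, B cells accumulating in spleen), free of aggressive lymphoma. Single ip injection at 72 μmol/kg in 500 μL ethanol:Cremophor EL:saline 10:10:80; controls got vehicle alone. Killed with Avertin after 24 h and spleen weighed. Shrinkage expressed as percentage of maximum spleen-weight reduction.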

Mus musculus [13] = experiment: Toxicity in BALB/c mouse assessed as mortality at 100 mg/kg, ip administered as single dose after 14 days; format: organism-based; parameters: dose 100 mg/kg, route intraperitoneal; conditions: in vivo, 336 h
Mus musculus [14] = experiment: Toxicity in BALB/c mouse assessed as mortality at 75 mg/kg, ip administered as single dose after 14 days; format: organism-based; parameters: dose 75 mg/kg, route intraperitoneal; conditions: in vivo, 336 h
Mus musculus [15] = experiment: Toxicity in human Bcl2 expressing B6 transgenic mouse assessed as gastrointestinal toxicity at 42 umol/kg, ip administered as single dose; format: organism-based; conditions: in vivo
Mus musculus [16] = experiment: Toxicity in mouse assessed as reduction of spleen weight at 42 mg/kg, ip; format: organism-based; parameters: dose 42 mg/kg, route intraperitoneal; conditions: in vivo
In short: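 B6Bcl2 transgenic mice, six per group, given a single ip dose of 42 mg/kg (60 μmol/kg) in ethanol:Cremophor EL:saline 10:10:80; six vehicle-injected controls. Spleens weighed 24 h after injection. Data are means ± S.E. (n = 6).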

Mus musculus [17] = experiment: Toxicity in BALB/c mouse assessed as weight loss at 25 mg/kg, ip administered as single dose after 14 days; format: organism-based; parameters: dose 25 mg/kg, route intraperitoneal; conditions: in vivo, 336 h
[18] = Cytotoxicity against wild type mouse fibroblast assessed as induction of cell death at 10 uM by FITC-annexin V and propidium iodide assay; format: cell-based
In short: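 Wild-type MEFs seeded at half a million per well in DMEM with 10% FCS. Next day compound added at 0, 2.5, 5.0, 7.5 or 10 μM. On the following day, floating and trypsinized adherent cells were pooled and stained with Annexin V-FITC and PI in binding buffer. Analyzed by flow cytometry, with double-negative cells counted as viable.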

Mus musculus [19] = experiment: Toxicity in human Bcl2 expressing B6 transgenic mouse assessed as weight loss at 42 umol/kg, ip administered as single dose; format: organism-based; conditions: in vivo
Mus musculus [20] = experiment: Induction of spleen weight shrinkage in human Bcl2 expressing B6 transgenic mouse at 72 umol/kg, ip administered as single dose after 24 hrs; format: functional; in short: as §2
Mus musculus [21] = experiment: Toxicity in BALB/c mouse assessed as mortality at 25 mg/kg, ip administered as single dose after 14 days; format: organism-based; parameters: dose 25 mg/kg, route intraperitoneal; conditions: in vivo, 336 h
Mus musculus [22] = experiment: Toxicity in BALB/c mouse assessed as mortality at 50 mg/kg, ip administered as single dose after 14 days; format: organism-based; parameters: dose 50 mg/kg, route intraperitoneal; conditions: in vivo, 336 h
Mus musculus [23] = experiment: Toxicity in BALB/c mouse assessed as weight loss at 75 mg/kg, ip after 5 days; format: organism-based; parameters: dose 75 mg/kg, route intraperitoneal; conditions: in vivo, 120 h
In short: (§3)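 Tolerability study in five mice given a single ip dose of 100, 75, 50 or 25 mg/kg. Animals observed for 14 days, recording body weight loss as morbidity and mortality.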

Mus musculus [24] = experiment: Gastrointestinal toxicity in human Bcl2 expressing B6 transgenic mouse at 50 mg/kg, ip administered as single dose after 24 hrs; format: organism-based; parameters: dose 50 mg/kg, route intraperitoneal; conditions: in vivo
Mus musculus [25] = experiment: Toxicity in BALB/c mouse assessed as recovery of weight loss administered as single ip dose after 14 days; format: organism-based; conditions: in vivo, 336 h; in short: as §3
Mus musculus [26] = experiment: Reduction of spleen weight in human Bcl2 expressing B6 transgenic mouse at 42 umol/kg, ip administered as single dose after 24 hrs; format: functional; parameters: scale not given: the % may be the effect or the level left
Mus musculus [27] = experiment: Toxicity in BALB/c mouse assessed as weight loss at 50 mg/kg, ip administered as single dose after 14 days; format: organism-based; parameters: dose 50 mg/kg, route intraperitoneal; conditions: in vivo, 336 h; in short: as §3
[28] = Cytotoxicity against Bax/Bak double knockout mouse fibroblast assessed as induction of cell death at 10 uM by FITC-annexin V and propidium iodide assay; format: cell-based
In short: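 MEFs (wild-type and Bax/Bak double knockout) seeded at half a million per well in DMEM with 10% FCS; next day compound added at final 0, 2.5, 5.0, 7.5 and 10 μM. After about one day, floating and trypsinised adherent cells were pooled and stained with Annexin V-FITC and PI. Flow cytometry scored Annexin V-negative/PI-negative cells as viable.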

BP3 = experiment: Cytotoxicity against human BP3 cells expressing Bfl1/Mcl1 by FITC-annexin V and propidium iodide assay; format: functional, cell-based
Bcl-2-related protein A1 = biological target: T1, Bcl-2-related protein A1 (Homo sapiens, UniProt Q16548); experiment: Displacement of F-BakBH3 from Bfl-1 by fluorescence polarization assay
T1 sequence (Q16548 whole entry): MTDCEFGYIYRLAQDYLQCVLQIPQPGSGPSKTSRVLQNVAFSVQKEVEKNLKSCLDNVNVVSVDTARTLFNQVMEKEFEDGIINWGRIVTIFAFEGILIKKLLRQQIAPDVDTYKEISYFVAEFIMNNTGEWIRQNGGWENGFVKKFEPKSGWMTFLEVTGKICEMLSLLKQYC

Chain of Bcl-2-like protein 1 (Homo sapiens) (Q07817 whole entry): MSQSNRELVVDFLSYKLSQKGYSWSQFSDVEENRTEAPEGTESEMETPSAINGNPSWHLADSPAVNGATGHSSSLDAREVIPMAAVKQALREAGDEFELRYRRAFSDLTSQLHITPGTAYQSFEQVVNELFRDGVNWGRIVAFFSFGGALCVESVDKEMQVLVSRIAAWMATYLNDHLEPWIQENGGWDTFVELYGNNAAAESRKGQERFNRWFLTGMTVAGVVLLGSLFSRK

Row | SMILES | Activity [1] | EC50 [2] [µM] | remaining at 1 h [3] [%] | logPe [4] [log cm/s] | EC50 [5] [µM] | EC50 [6] [µM] | Activity (Mus musculus [7]) | EC50 (NCI-H460) [µM] | Activity (Mus musculus [8]) | remaining at 1 h, 4 µM [9] [%] | EC50 [10] [µM] | Stability [11] | Activity (Mus musculus [12]) | Activity [18] | Activity (Mus musculus [20]) | other results
1 | Cc1cc2c(CC3CCCC3)c(O)c(O)cc2c(O)c1-c1c(C)cc2c(CC3CCCC3)c(O)c(O)cc2c1O | Active | 11.2 | 81 | -6.27 | 10.9 | 4.5 | Non-toxic | 1.8 | Non-toxic | 75 |  |  |  |  |  | 
2 | Cc1cc2c(CCc3ccccc3)c(O)c(O)cc2c(O)c1-c1c(C)cc2c(CCc3ccccc3)c(O)c(O)cc2c1O | Active | 2.4 | 80 | -6.61 | 0.58 | 9.8 | Non-toxic | 0.92 | Non-toxic | 89 | 4.14 | Stable |  |  |  | 
3 | Cc1cc2c(C(=O)NCC(C)c3ccccc3)c(O)c(O)cc2c(O)c1-c1c(C)cc2c(C(=O)NCC(C)c3ccccc3)c(O)c(O)cc2c1O (configuration not stated) | Active |  | 96 | -7.51 |  |  | Toxic |  |  | 76 |  | Stable | 40% | 80% | 85% | Activity (Mus musculus [13]): Non-toxic; Activity (Mus musculus [14]): Non-toxic; Activity (Mus musculus [15]): Non-toxic; Activity (Mus musculus [16]): Non-toxic; Activity (Mus musculus [17]): Non-toxic; Activity (Mus musculus [19]): 7.8%; Activity (Mus musculus [21]): Non-toxic; Activity (Mus musculus [22]): Non-toxic; Activity (Mus musculus [23]): Non-toxic; Activity (Mus musculus [24]): Toxic; Activity (Mus musculus [25]): 80%; Activity (Mus musculus [26]): 70%; Activity (Mus musculus [27]): <= 15%
4 | Cc1cc2c(C(C)C)c(O)c(O)c(C=O)c2c(O)c1-c1c(C)cc2c(C(C)C)c(O)c(O)c(C=O)c2c1O [GOSSYPOL] | Active | 3.1 |  |  | 6 | 4.2 |  | 3 |  |  | 1.42 |  | <=20% | Active | <=40% | Activity [28]: Active
5 | CN(C)CC[C@H](CSc1ccccc1)Nc1ccc(S(=O)(=O)NC(=O)c2ccc(N3CCN(Cc4ccccc4-c4ccc(Cl)cc4)CC3)cc2)cc1[N+](=O)[O-] |  |  |  |  |  |  |  |  |  |  |  |  |  |  |  | Activity (BP3): inactive
6 | Cc1cc2c(C(C)C)c(O)c(O)cc2c(O)c1-c1c(C)cc2c(C(C)C)c(O)c(O)cc2c1O [APOGOSSYPOL] |  | 10.4 | 53 | -7.16 |  | 5 | Non-toxic | 3.5 |  | 64 | 4.7 | Stable | <=20% |  | <=40% | IC50 (Bcl-2-related protein A1): > 10 µM
